pIC50, pKi: −log10 of the molar value. The source made the active and inactive calls. No cut-off for these calls is given here. Peptide text beside a SMILES is read from it.
What was measured:
[1] = Inhibition of human N-terminal His6-tagged Bcl2 isoform 2 expressed in Escherichia coli BL21(DE3) assessed as inhibition of Fluorescein-labeled BIM binding after 1 to 2 hrs by fluorescence polarization assay
Bcl-2-like protein 1 = Bcl-2-like protein 1 (Homo sapiens, UniProt Q07817); assay: Inhibition of human N-terminal His8-tagged Bcl-XL expressed in Escherichia coli BL21(DE3) assessed as inhibition of Fluorescein-labeled BAK binding after 1 to 2 hrs by fluorescence polarization assay
Sequence of Bcl-2-like protein 1 (Q07817 whole entry): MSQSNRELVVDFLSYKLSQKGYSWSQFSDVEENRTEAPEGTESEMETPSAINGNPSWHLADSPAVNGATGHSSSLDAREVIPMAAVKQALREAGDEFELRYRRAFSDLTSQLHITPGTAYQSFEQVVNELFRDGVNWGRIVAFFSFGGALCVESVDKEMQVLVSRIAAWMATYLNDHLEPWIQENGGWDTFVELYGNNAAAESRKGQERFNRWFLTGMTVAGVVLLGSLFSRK

[2] = molecular target: Induced myeloid leukemia cell differentiation protein Mcl-1 (Homo sapiens, UniProt Q07820); assay: Inhibition of human N-terminal His8-tagged Mcl1 expressed in Escherichia coli BL21(DE3) assessed as inhibition of Fluorescein-labeled BID binding after 1 to 2 hrs by fluorescence polarization assay
Sequence of Induced myeloid leukemia cell differentiation protein Mcl-1 (Q07820 whole entry): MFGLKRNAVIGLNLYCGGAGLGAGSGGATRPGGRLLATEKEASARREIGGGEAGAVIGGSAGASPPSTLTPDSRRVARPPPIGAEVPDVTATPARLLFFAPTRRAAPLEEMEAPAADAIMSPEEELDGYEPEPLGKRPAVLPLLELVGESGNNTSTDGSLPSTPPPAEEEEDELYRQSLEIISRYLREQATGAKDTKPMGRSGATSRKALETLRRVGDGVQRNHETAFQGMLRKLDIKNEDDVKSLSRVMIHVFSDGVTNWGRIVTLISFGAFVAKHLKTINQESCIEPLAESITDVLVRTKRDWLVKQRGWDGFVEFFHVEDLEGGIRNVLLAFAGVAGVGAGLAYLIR

NCI-H146 [3] = assay: Induction of cell death in human NCI-H146 cells after 24 hrs by trypan blue assay; format: functional, cell-based
Summary of the method: (§1)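 H146 cells were treated for 24 h across a range of concentrations. Cell death was scored by trypan blue assay.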

NCI-H146 [4] = assay: Induction of apoptosis in human NCI-H146 cells assessed as caspase3 activation after 24 hrs by Western blot analysis; format: functional, cell-based
Summary of the method: (§2)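 H146 cells were treated for 24 h at a range of concentrations. Lysates were probed by Western blot with rabbit antibodies to PARP and caspase-3, detecting the cleaved forms. GAPDH served as loading control.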

NCI-H146 [5] = assay: Induction of apoptosis in human NCI-H146 cells assessed as PARP cleavage after 24 hrs by Western blot analysis; format: functional, cell-based; summary of the method: as §2
[6] = Antiproliferative activity against human NCI-H146 cells after 4 days by WST8 assay; format: functional, cell-based; details: NCI-H146, 96 h
Summary of the method: (§3)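 Growth inhibition was measured as described previously. IC50 values come from growth curves.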

NCI-H1417 = assay: Antiproliferative activity against human NCI-H1417 cells after 4 days by WST8 assay; format: functional, cell-based; details: NCI-H1417, 96 h; summary of the method: as §3
NCI-H1963 = assay: Antiproliferative activity against human NCI-H1963 cells after 4 days by WST8 assay; format: functional, cell-based; details: NCI-H1963, 96 h; summary of the method: as §3
NCI-H146 [7] = assay: Induction of apoptosis in human NCI-H146 cells assessed as PARP cleavage at 30 nM after 2 hrs by Western blot analysis; format: functional, cell-based
Mus musculus [8] = assay: Toxicity in SCID mouse assessed as weight loss at 25 mg/kg, iv administered 5 days a week for 2 weeks; format: organism-based; set-up: dose 25 mg/kg, route intravenous; details: in vivo
NCI-H146 [9] = assay: Induction of apoptosis in human NCI-H146 cells xenografted in SCID mouse assessed as PARP cleavage at 25 mg/kg, iv at 3 hrs by Western blot analysis; format: functional, organism-based; set-up: dose 25 mg/kg
Summary of the method: (§4)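 SCID mice bearing subcutaneous H146 tumors (about 100 mm3) received a single i.v. dose of 25 mg/kg or vehicle. Tumors were collected at 3, 6 and 24 h. Western blot of tumor tissue assessed PARP and caspase-3 and their cleaved forms, with GAPDH as loading control.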

NCI-H146 [10] = assay: Induction of apoptosis in human NCI-H146 cells xenografted in SCID mouse assessed as caspase3 activation at 25 mg/kg, iv at 3 hrs by Western blot analysis; format: functional, organism-based; set-up: dose 25 mg/kg; summary of the method: as §4
NCI-H146 [11] = assay: Induction of apoptosis in human NCI-H146 cells xenografted in SCID mouse assessed as PARP cleavage at 25 mg/kg, iv up to 24 hrs by Western blot analysis; format: functional, organism-based; set-up: dose 25 mg/kg; summary of the method: as §4
NCI-H146 [12] = assay: Induction of apoptosis in human NCI-H146 cells xenografted in SCID mouse assessed as caspase3 activation at 25 mg/kg, iv up to 24 hrs by Western blot analysis; format: functional, organism-based; set-up: dose 25 mg/kg; summary of the method: as §4
NCI-H146 [13] = assay: Antitumor activity against human NCI-H146 cells xenografted in SCID mouse assessed as tumor growth inhibition at 25 mg/kg, iv administered 5 days a week for 2 weeks relative to vehicle-treated control; format: functional, organism-based; set-up: dose 25 mg/kg
Summary of the method: (§5)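 SCID mice received 5 × 10^6 H146 cells with matrigel, injected subcutaneously on the dorsal side, one tumor per mouse. At 40–110 mm3 (mean 70 mm3), mice were randomized, 8 per group. Dosing was 25 mg/kg i.v. daily, 5 days/week for 2 weeks, versus vehicle. Tumor size and body weight were measured 3×/week during treatment and 2×/week afterwards.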

NCI-H146 [14] = assay: Antitumor activity against human NCI-H146 cells xenografted in SCID mouse assessed as tumor regression at 25 mg/kg, iv administered 5 days a week for 2 weeks relative to vehicle-treated control; format: functional, organism-based; set-up: dose 25 mg/kg; summary of the method: as §5
[15] = Antitumor activity against human NCI-H146 cells xenografted in SCID mouse assessed as tumor size at 25 mg/kg, iv administered 5 days a week for 2 weeks measured on day 92 ( Rvb = 800 mm3); format: functional; summary of the method: as §5
Mus musculus [16] = assay: Toxicity in SCID mouse xenografted with human NCI-H146 cells assessed as weight loss at 25 mg/kg, iv administered 5 days a week for 2 weeks; format: organism-based; set-up: dose 25 mg/kg, route intravenous; details: in vivo; summary of the method: as §5
NCI-H146 [17] = assay: Induction of cell death in human NCI-H146 cells at 10 nM after 24 hrs by trypan blue assay; format: functional, cell-based; summary of the method: as §1
NCI-H146 [18] = assay: Induction of apoptosis in human NCI-H146 cells assessed as increase in cytochrome c release after 2 hrs; format: functional, cell-based
NCI-H146 [19] = assay: Induction of apoptosis in human NCI-H146 cells assessed as PARP cleavage after 2 hrs by Western blot analysis; format: functional, cell-based
NCI-H146 [20] = assay: Induction of apoptosis in human NCI-H146 cells assessed as increase in cytochrome c release at 30 nM after 2 hrs; format: functional, cell-based
NCI-H146 [21] = assay: Induction of apoptosis in human NCI-H146 cells assessed as caspase3 activation at 10 nM after 24 hrs by Western blot analysis; format: functional, cell-based; summary of the method: as §2
NCI-H146 [22] = assay: Induction of apoptosis in human NCI-H146 cells assessed as PARP cleavage at 10 nM after 24 hrs by Western blot analysis; format: functional, cell-based; summary of the method: as §2

Row | SMILES | pIC50 [1] | pKi [1] | pKi (Bcl-2-like protein 1) | pIC50 [2] | Activity (NCI-H146 [3]) | Activity (NCI-H146 [4]) | Activity (NCI-H146 [5]) | pIC50 [6] | pIC50 (NCI-H1417) | pIC50 (NCI-H1963) | pIC50 (Bcl-2-like protein 1) | other results
1 | Cc1c(C(=O)O)c(-c2cccc(N3CCN(c4ccc(NS(=O)(=O)c5ccc(N[C@H](CCN(C)C)CSc6ccccc6)c([N+](=O)[O-])c5)cc4)CC3)c2)c(-c2ccc(Cl)cc2)n1C | 8.89 | > 9.22 | > 9.00 | < 5.70 | Dose-dependent effect | Dose-dependent effect | Dose-dependent effect | – | – | – | – | –
2 | Cc1c(C(=O)NCCCN2CCN(C)CC2)c(-c2cccc(N3CCN(c4ccc(NS(=O)(=O)c5ccc(N[C@H](CCN(C)C)CSc6ccccc6)c([N+](=O)[O-])c5)cc4)CC3)c2)c(-c2ccc(Cl)cc2)n1C | 8.70 | > 9.22 | 8.62 | < 5.00 | – | – | – | 6.96 | 6.59 | 7.14 | – | –
3 | CCn1c(C)c(C(=O)O)c(-c2cccc(N3CCN(c4ccc(NS(=O)(=O)c5ccc(N[C@H](CCN(C)C)CSc6ccccc6)c([N+](=O)[O-])c5)cc4)CC3)c2)c1-c1ccc(Cl)cc1 | 8.70 | > 9.22 | > 9.00 | < 5.70 | Dose-dependent effect | Dose-dependent effect | Dose-dependent effect | 8.09 | 7.75 | 8.35 | 8.18 | Activity (NCI-H146 [7]): Active; Activity (Mus musculus [8]): Non-toxic; Activity (NCI-H146 [9]): Active; Activity (NCI-H146 [10]): Active; Activity (NCI-H146 [11]): Active; Activity (NCI-H146 [12]): Active; TGI (NCI-H146 [13]): Active; Activity (NCI-H146 [14]): Active; Activity [15]: 200 mm3; Activity (Mus musculus [16]): < 10%; Activity (NCI-H146 [17]): Active; Activity (NCI-H146 [18]): Dose-dependent effect; Activity (NCI-H146 [19]): Dose-dependent effect; Activity (NCI-H146 [20]): Active
4 | Cc1cc(-c2cccc(N3CCN(c4ccc(NS(=O)(=O)c5ccc(N[C@H](CCN(C)C)CSc6ccccc6)c([N+](=O)[O-])c5)cc4)CC3)c2)c(-c2ccc(Cl)cc2)n1C | – | – | 8.92 | < 5.00 | – | – | – | < 5.00 | – | – | 7.96 | –
5 | Cc1c(C(=O)O)c(-c2cccc(N3CCN(c4ccc(NS(=O)(=O)c5ccc(N[C@H](CCN(C)C)CSc6ccccc6)c([N+](=O)[O-])c5)cc4)CC3)c2)c(-c2ccc(Cl)cc2)n1C1CC1 | 7.75 | 8.37 | > 9.00 | < 5.70 | – | – | – | 7.16 | 6.81 | 7.22 | 8.11 | –
6 | CNC(=O)c1c(-c2cccc(N3CCN(c4ccc(NS(=O)(=O)c5ccc(N[C@H](CCN(C)C)CSc6ccccc6)c([N+](=O)[O-])c5)cc4)CC3)c2)c(-c2ccc(Cl)cc2)n(C)c1C | 8.30 | 8.96 | > 9.00 | – | – | – | – | 7.44 | 6.96 | 7.52 | – | –
7 | Cc1c(C(=O)NCCCN2CCN(C)CC2)c(-c2cccc(N3CCN(c4ccc(C(=O)NS(=O)(=O)c5ccc(N[C@H](CCN(C)C)CSc6ccccc6)c([N+](=O)[O-])c5)cc4)CC3)c2)c(-c2ccc(Cl)cc2)n1C | – | 8.15 | – | < 4.00 | – | – | – | < 5.00 | < 5.00 | < 5.00 | – | –
8 | CSCC[C@H](NC(=O)[C@H](CCCN=C(N)N)NC(=O)[C@H](CCCN=C(N)N)NC(=O)[C@H](CC(C)C)NC(=O)[C@H](CCC(=O)O)NC(=O)[C@H](CCCN=C(N)N)NC(=O)CNC(=O)[C@H](Cc1ccc(O)cc1)NC(=O)[C@H](CCCN=C(N)N)NC(=O)[C@H](CCC(N)=O)NC(=O)[C@H](C)NC(=O)[C@H](C)NC(=O)[C@@H](N)Cc1c[nH]c2ccccc12)C(=O)N[C@@H](CO)C(=O)N[C@@H](CC(=O)O)C(=O)N[C@@H](CCC(=O)O)C(=O)N[C@@H](Cc1ccccc1)C(=O)N[C@H](C(=O)N[C@@H](CC(=O)O)C(=O)N[C@@H](CO)C(=O)N[C@@H](Cc1ccccc1)C(=O)N[C@@H](CCCCN)C(=O)O)C(C)C (H-WAAQRYGRELRRMSDEFVDSFK-OH) | – | – | > 9.00 | 4.49 | – | – | – | – | – | – | 8.30 | –
9 | Cc1c(C(=O)O)c(-c2cccc(N3CCN(c4ccc(NS(=O)(=O)c5ccc(N[C@H](CCN(C)C)CSc6ccccc6)c([N+](=O)[O-])c5)cc4)CC3)c2)c(-c2ccc(Cl)cc2)n1C(C)C | – | – | > 9.00 | < 5.70 | Dose-dependent effect | Dose-dependent effect | Dose-dependent effect | – | – | – | 8.32 | Activity (NCI-H146 [7]): Active; Activity (Mus musculus [8]): Toxic; Activity (NCI-H146 [17]): Active; Activity (NCI-H146 [21]): Active; Activity (NCI-H146 [22]): Active; Activity (NCI-H146 [18]): Dose-dependent effect; Activity (NCI-H146 [19]): Dose-dependent effect; Activity (NCI-H146 [20]): Active
10 | CN(C)CC[C@H](CSc1ccccc1)Nc1ccc(S(=O)(=O)NC(=O)c2ccc(N3CCN(Cc4ccccc4-c4ccc(Cl)cc4)CC3)cc2)cc1[N+](=O)[O-] [ABT 737] | – | – | – | – | Dose-dependent effect | Dose-dependent effect | Dose-dependent effect | 7.43 | 6.39 | 7.23 | – | –
11 | CC(C)C[C@H](NC(=O)[C@H](CCCCN)NC(=O)[C@H](CC(=O)O)NC(=O)CNC(=O)[C@H](Cc1ccccc1)NC(=O)[C@H](CCCNC(=N)N)NC(=O)[C@H](CCCNC(=N)N)NC(=O)[C@H](CC(C)C)NC(=O)[C@H](CCC(N)=O)NC(=O)[C@@H](NC(=O)[C@H](C)NC(=O)[C@H](CS)NC(=O)[C@H](CCC(=O)O)NC(=O)[C@@H](NC(=O)[C@H](CCC(=O)O)NC(=O)[C@H](CC(C)C)NC(=O)[C@@H](N)CCC(=O)O)C(C)C)[C@@H](C)O)C(=O)N[C@@H](CC(N)=O)C(=O)N[C@@H](Cc1ccccc1)C(=O)N[C@@H](CCCNC(=N)N)C(=O)N[C@@H](CCC(N)=O)C(=O)N[C@@H](CCCCN)C(=O)O (H-ELEVECATQLRRFGDKLNFRQK-OH) | – | – | 5.47 | 7.43 | – | – | – | – | – | – | 4.96 | –
12 | CN1CCN(CCCNC(=O)c2c(-c3ccccc3)c(-c3ccc(Cl)cc3)cn2CC[C@H](O)CO)CC1 | – | – | – | – | – | – | – | – | – | < 5.00 | – | –
13 | Cc1c(C(=O)NCCCN2CCN(C)CC2)c(-c2ccccc2)c(-c2ccc(Cl)cc2)n1C | 3.99 | 4.42 | 4.06 | < 4.00 | – | – | – | < 5.00 | < 5.00 | < 5.00 | 3.54 | –

Source: ChEMBL document CHEMBL2157965, “Structure-based design of potent Bcl-2/Bcl-xL inhibitors with strong in vivo antitumor activity” (J Med Chem, 2012)
